Results: ChEMBL document CHEMBL1133099, “Structure-property model for membrane partitioning of oligopeptides” (J Med Chem, 2000)
Residues, ends and D or L forms follow the SMILES beside them.

Legend:
Type in all cases: physicochemical
[1] = Distribution coefficient between n-octanol and hanks buffered saline solution
Procedure, shortened: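 Distribution between n-octanol and Hanks buffered saline at pH 7.4, measured by the shake-flask method.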

[2] = pKa1 values were determined by potentiometric titrations.; settings: read-out: pKa1
[3] = pKa2 values were determined by potentiometric titrations.; settings: read-out: pKa2
[4] = Ionization constant (pKa1) values were determined by potentiometric titrations.; settings: read-out: pKa1
[5] = Ionization constant (pKa2) values were determined by potentiometric titrations.; settings: read-out: pKa2

## CC(=O)N[C@@H](CC(=O)O)C(=O)N[C@@H](CCC(N)=O)C(=O)N[C@@H](CC(C)C)C(=O)N[C@@H](Cc1ccccc1)C(N)=O (Ac-DQLF-NH2)
[1]
  logD: > -2.5
[2]
  pKa: 3.97

## CC(=O)N[C@@H](Cc1ccccc1)C(=O)N1CCC[C@H]1C(=O)N[C@@H](Cc1ccccc1)C(=O)N[C@@H](Cc1ccc(O)cc1)C(N)=O (Ac-FPFY-NH2)
[1]
  logD: 1.64

## CC(=O)N[C@@H](Cc1ccc(O)cc1)C(=O)NCC(=O)NCC(=O)N[C@@H](CCC(N)=O)C(N)=O (Ac-YGGQ-NH2)
[1]
  logD: -2.59

## CC(=O)N[C@@H](Cc1ccccc1)C(=O)N[C@@H](CC(C)C)C(=O)N[C@H](C(=O)N(C)[C@@H](CC(C)C)C(N)=O)C(C)C (HELM PEPTIDE1{[ac].F.L.V.[meL].[am]}$$$$V2.0)
[1]
  logD: 2.42

## CC(=O)N[C@@H](Cc1ccccc1)C(=O)N[C@@H](CCC(N)=O)C(=O)N[C@@H](CCCCN)C(=O)N(C)[C@@H](CC(C)C)C(N)=O (HELM PEPTIDE1{[ac].F.Q.K.[meL].[am]}$$$$V2.0)
[3]
  pKa: 10.1

## CC(=O)NCC(=O)N[C@@H](CC(C)C)C(=O)N[C@@H](CC(=O)O)C(=O)N(C)[C@@H](Cc1ccccc1)C(N)=O (HELM PEPTIDE1{[ac].G.L.D.[meF].[am]}$$$$V2.0)
[4]
  pKa: 3.93

## CC(=O)NCC(=O)N(C)CC(=O)N[C@@H](CC(C)C)C(=O)N[C@@H](Cc1ccccc1)C(N)=O (HELM PEPTIDE1{[ac].G.[Sar].L.F.[am]}$$$$V2.0)
[1]
  logD: 0.05

## CC(=O)NCC(=O)N(C)[C@@H](Cc1ccccc1)C(=O)N[C@@H](CCCCN)C(=O)N[C@@H](CC(=O)O)C(N)=O (HELM PEPTIDE1{[ac].G.[meF].K.D.[am]}$$$$V2.0)
[5]
  pKa: 10.3
[4]
  pKa: 3.78

## CC(=O)N[C@@H](CCCCN)C(=O)N(C)CC(=O)N[C@@H](Cc1ccc(O)cc1)C(=O)N(C)[C@@H](CC(=O)O)C(N)=O (HELM PEPTIDE1{[ac].K.[Sar].Y.[meD].[am]}$$$$V2.0)
[5]
  pKa: 9.69
[4]
  pKa: 3.6

## CC(=O)N[C@@H](CCCCN)C(=O)N(C)[C@@H](Cc1ccccc1)C(=O)NCC(=O)N(C)[C@@H](CC(C)C)C(N)=O (HELM PEPTIDE1{[ac].K.[meF].G.[meL].[am]}$$$$V2.0)
[3]
  pKa: 9.94
[1]
  logD: -1.33

## CC(=O)N[C@@H](CO)C(=O)N(C)[C@@H](Cc1ccccc1)C(=O)NCC(=O)NCC(N)=O (HELM PEPTIDE1{[ac].S.[meF].G.G.[am]}$$$$V2.0)
[1]
  logD: -1.51
